Laboratory results: ChEMBL document CHEMBL1128377, “Novel inhibitors of potassium ion channels on human T lymphocytes” (J Med Chem, 1995)
One block for each molecule: values may come before it.

Assays:
[1] = Inhibition of [3H]dofetilide binding to guinea pig cardiac potassium (K+) channels.; set-up: species or system Cavia porcellus
Summary of the method: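 Radioligand binding of [3H]dofetilide to guinea pig cardiac myocytes, run by a previously published method. The IC50 is reported as the mean of at least two determinations.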

[2] = biological target: T1, Potassium voltage-gated channel subfamily A member 3 (Homo sapiens, UniProt P22001); assay: Concentration inhibiting [125I]ChTX (charybdotoxin) binding to N-type potassium channel.
[3] = biological target: T1, Potassium voltage-gated channel subfamily A member 3; assay: Inhibition of outward potassium currents (IKn) in human T-lymphocyte N-type potassium channels.; format: functional
Summary of the method: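 Whole-cell patch clamp held at -80 mV, with 150 ms steps to 30 mV once per minute and stabilization for >6 min. Test agent was perfused at one fixed concentration per cell for 6 min. The first pulse gave closed-channel block and the next gave open-channel block. Peak outward current was compared with predrug current as percent blocked. IC50 was fitted from n > 9 data points.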

[4] = organism: Cavia porcellus; assay: Inhibition of [3H]dofetilide binding to cardiac potassium (K+) channels at 400 nM
[5] = Partition coefficient (logP) (HPLC); format: physicochemical; settings: octanol/water
[6] = Acid dissociation constant was determined; format: ADME
[7] = organism: Cavia porcellus; assay: Inhibition of [3H]dofetilide binding to guinea pig cardiac myocytes potassium (K+) channels at 400 nM

T1 sequence (P22001 whole entry): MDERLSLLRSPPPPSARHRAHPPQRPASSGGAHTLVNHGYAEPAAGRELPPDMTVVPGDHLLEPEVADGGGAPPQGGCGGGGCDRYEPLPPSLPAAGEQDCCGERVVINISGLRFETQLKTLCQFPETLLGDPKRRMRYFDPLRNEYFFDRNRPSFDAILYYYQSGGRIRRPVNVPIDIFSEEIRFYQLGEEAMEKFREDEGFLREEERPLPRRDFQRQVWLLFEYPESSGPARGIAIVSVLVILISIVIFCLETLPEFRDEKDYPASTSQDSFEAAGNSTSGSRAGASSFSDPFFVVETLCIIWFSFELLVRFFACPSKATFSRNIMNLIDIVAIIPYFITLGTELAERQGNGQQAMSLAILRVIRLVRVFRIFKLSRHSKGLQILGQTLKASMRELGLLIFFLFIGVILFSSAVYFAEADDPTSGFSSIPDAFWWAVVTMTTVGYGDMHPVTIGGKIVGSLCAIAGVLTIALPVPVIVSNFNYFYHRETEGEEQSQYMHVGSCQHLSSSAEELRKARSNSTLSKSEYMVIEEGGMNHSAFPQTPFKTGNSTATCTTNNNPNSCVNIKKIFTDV

IC50 [1]: 210 nM
Compound: CCCCCC/N=c1\ccn(Cc2ccccc2)c2c(OC)cccc12

Compound: N=c1ccn(Cc2ccccc2)c2cc(Cl)ccc12
IC50 [2]: > 8000 nM

Compound: CCCCCC/N=c1\ccn(Cc2ccc(OC)cc2)c2cc(Cl)ccc12
IC50 [2]: 88 nM | IC50 [3]: 329 nM

Compound: CCCC/N=c1\ccn(Cc2ccccc2)c2cc(Cl)ccc12
inhibition [4]: 24% | IC50 [2]: 198 nM | IC50 [3]: 2620 nM

IC50 [1]: 310 nM
Compound: CCCCC/N=c1\ccn(Cc2ccc(Cl)cc2)c2c(F)cccc12

Compound: CCCCCC/N=c1\ccn(Cc2ccccc2)c2ccccc12
IC50 [2]: 164 nM | IC50 [3]: 1050 nM

Compound: CC(C)C/N=c1\ccn(Cc2ccccc2)c2cc(Cl)ccc12
IC50 [2]: 206 nM | IC50 [1]: 2000 nM

Compound: CCCCC/N=c1\ccn(Cc2ccc(Cl)cc2)c2cc(C(F)(F)F)ccc12
IC50 [2]: 239 nM | IC50 [1]: 90 nM

IC50 [1]: 1990 nM
Compound: CCCCC/N=c1\ccn(Cc2ccc(Cl)cc2)c2ccc(OC)cc12

Compound: CCCC/N=c1\ccn(CCCc2ccccc2)c2cc(Cl)ccc12
logP [5]: 3.82 | pKa [6]: 11.4 | IC50 [2]: 471 nM

Compound: CCCCCC/N=c1\ccn(Cc2ccc(Cl)cc2)c2cc(Cl)ccc12
IC50 [2]: 100 nM | IC50 [1]: 3230 nM

Compound: CCCCCCNc1cc[n+](C)c2c(-c3ccccc3)cccc12
IC50 [2]: 240 nM | IC50 [1]: 223 nM | IC50 [3]: 602 nM

Compound: CC(C)CCCC(C)/N=c1\ccn(Cc2ccccc2)c2cc(Cl)ccc12 (stereo not given)
IC50 [2]: 817 nM | IC50 [1]: 175 nM | IC50 [3]: 1680 nM

Compound: CCCCCCNc1cc[n+](-c2ccccc2)c2c(-c3ccccc3)cccc12
logP [5]: 3.89 | pKa [6]: 9.58 | IC50 [2]: 930 nM

Compound: CCCCC/N=c1\ccn(C2CCc3ccccc32)c2cc(Cl)ccc12 (stereo not given)
IC50 [2]: 2300 nM | IC50 [1]: 870 nM

IC50 [1]: 57 nM
Compound: CCN(CC)CC/N=c1\ccn(Cc2ccccc2Cl)c2cc(Cl)ccc12

Compound: CCCCCC/N=c1\ccn(Cc2ccccc2)c2cc(Cl)ccc12
pKa [6]: 11.5 | IC50 [2]: 32 nM | IC50 [1]: 820 nM | IC50 [3]: 335 nM

Compound: CCCCCC/N=c1\ccn(Cc2ccccc2Cl)c2cc(Cl)ccc12
IC50 [2]: 190 nM | IC50 [1]: 780 nM | IC50 [3]: 216 nM

Compound: CCCCC/N=c1\ccn(Cc2ccccc2)c2cc(Cl)ccc12
IC50 [1]: 1300 nM | IC50 [3]: 250 nM

Compound: CCCCCCCC/N=c1\ccn(Cc2ccccc2)c2cc(Cl)ccc12
IC50 [2]: 280 nM | IC50 [1]: 2400 nM | IC50 [3]: 351 nM

Compound: C[N+](C)(C)CCC/N=c1\ccn(Cc2ccccc2Cl)c2cc(Cl)ccc12
IC50 [2]: > 30000 nM | IC50 [3]: > 10000 nM

Compound: CCCCC/N=c1\ccn(Cc2ccc(Cl)cc2)c2ccc(C(F)(F)F)cc12
IC50 [2]: 340 nM | IC50 [1]: 140 nM | IC50 [3]: 213 nM

Compound: Clc1ccc(/N=c2\ccn(Cc3ccccc3Cl)c3cc(Cl)ccc23)c(Cl)c1
IC50 [2]: > 30000 nM | IC50 [1]: > 30000 nM | IC50 [3]: > 10000 nM

Compound: CCCCCCNc1cc[n+](-c2ccccc2)c2c(-c3ccccc3)cc(OC)cc12
logP [5]: 3.73 | IC50 [2]: 240 nM

Compound: Clc1ccc(C/N=c2\ccn(Cc3ccccc3Cl)c3cc(Cl)ccc23)c(Cl)c1
IC50 [2]: 550 nM | IC50 [1]: 2380 nM | IC50 [3]: 259 nM

Compound: CCCCCCC/N=c1\ccn(Cc2ccccc2)c2cc(Cl)ccc12
IC50 [2]: 117 nM | IC50 [1]: 2500 nM | IC50 [3]: 249 nM

Compound: CCCCCC/N=c1\ccn(Cc2ccc(Cl)c(Cl)c2)c2cc(Cl)ccc12
logP [5]: 4.64 | pKa [6]: 11.5 | IC50 [2]: 310 nM | IC50 [1]: > 3500 nM | IC50 [3]: 231 nM

Compound: CCCCCCOc1cc[n+](Cc2ccccc2)c2cc(Cl)ccc12
logP [5]: 3.62 | pKa [6]: 11.2 | IC50 [2]: 828 nM

Compound: C/N=c1\ccn(Cc2ccccc2)c2cc(Cl)ccc12
IC50 [2]: > 5000 nM | inhibition [7]: 24%

Compound: Clc1ccc2/c(=N/C34CC5CC(CC(C5)C3)C4)ccn(Cc3ccccc3)c2c1
IC50 [2]: 1170 nM | IC50 [1]: 157 nM

Compound: CNCCC/N=c1\ccn(Cc2cccc(Cl)c2)c2cc(Cl)ccc12
IC50 [2]: > 30000 nM

Compound: CCCCCCOc1ccc(Cc2ccccc2)c2ccccc12
IC50 [2]: > 5000 nM

Compound: CCCCCC/N=c1\ccn(Cc2ccccc2)c2ccc(OC)cc12
IC50 [2]: 47 nM | IC50 [1]: 680 nM | IC50 [3]: 267 nM

Compound: CCC/N=c1\ccn(Cc2ccccc2)c2cc(Cl)ccc12
IC50 [2]: 544 nM | IC50 [3]: 3160 nM

Compound: O=C(O)CC/N=c1\ccn(Cc2ccccc2Cl)c2cc(Cl)ccc12
IC50 [2]: > 10000 nM
